Assay outcomes (PubChem)
Compounds with a hit are over-represented: about 2.2% of the library has one in this group of screens.
T cruzi repl – blocks replication of Trypanosoma cruzi; inhibition, % (concentration not given with the values); T. cruzi beta-gal in NIH3T3, luminescence, 90 h; AID 1885; 300,000 tested, 1.4% active;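 active means mean inhibition across valid replicates above about 55%, limit read from the data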;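 further: signal also drops with host cell toxicity which is not excluded here; higher percent means less beta-gal luminescence so fewer parasites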
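assay system = mouse NIH/3T3 fibroblasts infected with β-gal-expressing T. cruzi Tulahuen C4 | input = 5,000 NIH/3T3 host cells per well | buffer or medium = DMEM plus 2% FBS | timing = 3 h host attachment, then at least 90 h co-culture | measured by = GalScreen luminescence, 60 min | evaluation = luminescence reflecting intracellular parasite burden, expressed as percent inhibition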
AI-2 QS modul – modulators of Vibrio harveyi AI-2 quorum sensing system | activity change, % at 7.5 µM | 300,000 tested, 0.4% active | Vibrio harveyi JMH597 AI-2 luminescence/OD600 ratio, 9 h; stronger effect = lower value; strain lacks LuxN and CqsS sensors; 0 = neutral-control median; in the data active means activity change below about -75%, passing the limit was not always enough;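 further: luminescence divided by OD600 gain over 9 h not by final OD600 alone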
HDAC3 inhib – human HDAC3 inhibition | O15379 | recombinant HDAC3, fluorogenic peptide/trypsin coupled, fluorescence | inhibition, % at 8.3 µM | 320,000 tested, 0.15% active | AID 2718; in the data active means inhibition above about 26%, passing the limit was not always enough
Target sequence (O15379 whole entry, looked up): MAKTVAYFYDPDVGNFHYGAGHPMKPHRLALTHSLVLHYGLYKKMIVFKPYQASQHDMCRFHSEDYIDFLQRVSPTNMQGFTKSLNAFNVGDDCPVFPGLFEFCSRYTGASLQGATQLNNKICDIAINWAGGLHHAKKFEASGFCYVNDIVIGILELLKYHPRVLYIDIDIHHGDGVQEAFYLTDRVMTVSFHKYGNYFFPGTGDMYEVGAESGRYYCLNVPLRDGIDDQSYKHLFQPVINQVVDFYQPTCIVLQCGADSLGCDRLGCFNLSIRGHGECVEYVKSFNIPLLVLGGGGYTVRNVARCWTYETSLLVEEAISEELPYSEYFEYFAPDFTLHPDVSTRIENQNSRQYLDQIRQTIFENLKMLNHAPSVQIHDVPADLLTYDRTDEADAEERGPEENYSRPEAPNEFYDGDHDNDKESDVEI
Efflux pump inh – inhibitors of Candida antifungal efflux pumps expressed in yeast; inhibition, % at 10 µM; 330,000 tested, 0.44% active; S. cerevisiae Candida pump triplex, Nile Red efflux; AID 485275;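 active means plate passing quality check with inhibition over a set limit, or well fluorescence over plate mean plus 4 SD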;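 further: Nile Red retained in pooled yeast measured as flow cytometry median fluorescence; higher means more Nile Red kept so more efflux inhibition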
PolyA inh – inhibitors of polyadenylation in S. cerevisiae. S. cerevisiae SKY197-pL101 polyadenylation reporter, beta-gal luminescence; efflux-impaired pdr1/pdr3 knockout yeast; score 100 = 6 SD above DMSO. activity score, % at 12 µM. 300,000 tested, 0.02% active;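 active means lowest replicate activity score at least 50, where 100 means six control SD above control mean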;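 further: yeast exposed to compound for 9 h at 30 °C; higher score means more reporter readthrough which indicates perturbed polyadenylation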
Yeast cmpd fluor – compound fluorescence in yeast efflux pump counter-screen | shares compounds with Efflux pump inh | S. cerevisiae AD/pABC3, flow cytometry | fluorescence ratio to DMSO, % at 10 µM | 1,700 tested, 4% active;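 active means fluorescence ratio to DMSO above its plate's cutoff, the plate mean ratio plus 5 SD, cut at about 210% in these data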;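 further: unstained yeast with no Nile Red so the signal is compound autofluorescence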
Mdr1 pump inh – Candida Mdr1 efflux pump inhibition; AID 588518; shares compounds with Efflux pump inh; S. cerevisiae AD/CaMDR1, Nile Red efflux, flow cytometry; inhibition, % at 10 µM; 1,700 tested, 1% active; in the data active means inhibition above about 26%;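 further: higher means more Nile Red retained so more efflux inhibition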
Cdr2 pump inh – blocks the Candida albicans Cdr2 efflux pump in yeast; 1,700 tested, 4% active; shares compounds with Efflux pump inh; S. cerevisiae AD/CaCDR2, Nile Red retention, flow cytometry; Nile Red retention ratio vs DMSO, % at 10 µM; in the data active means Nile Red retention ratio vs DMSO above about 190%;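 further: higher ratio means more blocking of Cdr2 efflux of the dye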
Cdr1 pump inh – Candida Cdr1 efflux pump inhibition; shares compounds with Efflux pump inh; S. cerevisiae AD/CaCDR1, Nile Red efflux, flow cytometry; inhibition, % at 10 µM; 1,700 tested, 1% active; AID 588522;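 active means inhibition above the screen-wide mean plus twice its standard deviation, cut at about 32% in these data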
Large screens that a line does not name were inactive (follow-up assays come after a bar, where shown).

N#Cc1ncc(-c2ccc3c(c2)OCCOCCOCCOCCO3)nc1C#N	Efflux pump inh 9.6 | Yeast cmpd fluor inactive | Mdr1 pump inh inactive | Cdr2 pump inh inactive | Cdr1 pump inh inactive
O=C1N[C@@H](Cc2ccccc2)C(=O)N2[C@H]1C[C@]1([C@]34C[C@H]5C(=O)N[C@@H](Cc6ccccc6)C(=O)N5[C@H]3N(S(=O)(=O)c3ccccc3)c3ccccc34)c3ccccc3N(S(=O)(=O)c3ccccc3)[C@H]21	Efflux pump inh 0.8 | Yeast cmpd fluor inactive | Mdr1 pump inh inactive | Cdr2 pump inh inactive | Cdr1 pump inh inactive
CCCc1nn2c(=O)cc(CSCC(=O)Nc3ccc(F)cc3)nc2s1	Efflux pump inh 1.9 | Yeast cmpd fluor inactive | Mdr1 pump inh inactive | Cdr2 pump inh inactive | Cdr1 pump inh inactive
Cc1ccc(S(=O)(=O)N2CCCOC2CNC(=O)C(=O)NCc2ccc3c(c2)OCO3)cc1 (configuration not stated)	none
Cc1cc(NS(=O)(=O)c2ccc(NC(=O)CCN3C(=O)c4ccccc4C3=O)cc2)no1	Efflux pump inh 0.9 | Yeast cmpd fluor inactive | Mdr1 pump inh inactive | Cdr2 pump inh inactive | Cdr1 pump inh inactive
Nc1nccnc1C(=O)OCC(=O)NCCc1ccc(S(N)(=O)=O)cc1	none
CCCC(=O)n1nc(-c2ccc(OC)cc2)nc1N	none
CN(Cc1ccccc1)C(=O)c1ccc(NC(=O)C2=CSCCO2)cc1	none
O=[N+]([O-])c1ccc(Nc2ccccc2)nc1	Efflux pump inh 30 | Yeast cmpd fluor inactive | Mdr1 pump inh inactive | Cdr2 pump inh inactive | Cdr1 pump inh inactive
CCN(CCO)Cc1csc2cc(C)ccc12	Efflux pump inh 7.5 | Yeast cmpd fluor inactive | Mdr1 pump inh inactive | Cdr2 pump inh inactive | Cdr1 pump inh inactive
O=C1N=C(N2CCCC2)CN1c1ccccc1	none
Cc1cccc(/C=N\N=C\c2cccc(C)c2)c1	none
CCOc1ccc(NC(=O)CN(C)C(=O)c2ccccc2OCCOc2ccccc2)cc1OCC	none (no result: T cruzi repl, AI-2 QS modul, PolyA inh)
COc1ccc(-c2sc3ccccc3c2-c2ccc(OCCN(C)C)cc2)cc1	none (no result: T cruzi repl, AI-2 QS modul, PolyA inh) | Yeast cmpd fluor inactive | Mdr1 pump inh inactive | Cdr2 pump inh inactive | Cdr1 pump inh inactive
CCCCC(=O)NC(c1ccccc1Cl)c1c(O)ccc2ccccc12 (configuration not stated)	none
Cc1ccc(C(NC(=O)C(C)C)c2cc([N+](=O)[O-])c3cccnc3c2O)cc1 (configuration not stated)	none
O=C(CCc1n[nH]c(=O)[nH]c1=O)Nc1cccc([N+](=O)[O-])c1	none
Cc1cc2cc(CNC(=O)c3ccco3)ccc2n1C	PolyA inh inconclusive
Cc1cc(S(=O)(=O)NCC(c2ccc3c(c2)OCO3)N2CCOCC2)ccc1F (configuration not stated)	Efflux pump inh 1.0 | Yeast cmpd fluor inactive | Mdr1 pump inh inactive | Cdr2 pump inh inactive | Cdr1 pump inh inactive
Cn1cc(/C=C/c2cc[n+](C)cc2)c2cc(F)ccc21	Efflux pump inh 9.5 | Yeast cmpd fluor 743 | Mdr1 pump inh inactive | Cdr2 pump inh inactive | Cdr1 pump inh inactive
Cc1cccc(NC(=O)c2cc3cc([N+](=O)[O-])ccc3s2)n1	Efflux pump inh 1.1 | Yeast cmpd fluor inactive | Mdr1 pump inh inactive | Cdr2 pump inh inactive | Cdr1 pump inh inactive
COc1ccc(C(=O)Cc2nnc(C)s2)c(OC)c1	Efflux pump inh 8.0 | Yeast cmpd fluor inactive | Mdr1 pump inh inactive | Cdr2 pump inh inactive | Cdr1 pump inh inactive
CCNC(=O)c1ccc(NC(=O)CC2SC(N3CCCC3)=NC2=O)cc1 (configuration not stated)	none
O=[N+]([O-])c1ccc(CN2CCCCCC2)cc1	none
CCOC(=O)C1(C(F)(F)F)N=C(c2cccnc2)OC(N2CCCCC2)=N1 (configuration not stated)	Efflux pump inh 5.5 | Yeast cmpd fluor inactive | Mdr1 pump inh inactive | Cdr2 pump inh inactive | Cdr1 pump inh inactive
